# From PubChem
# L major viab: Leishmania major promastigote growth inhibition. Leishmania major promastigotes, resazurin fluorescence viability. inhibition, % at 10 µM. AID 1063. hit rate 9% among 200,000; in the data active = inhibition above about 50%;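 also: promastigotes grown with compound for 44 hours at 28 °C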
# HSF1 inhib: HSF1 inhibition. NIH3T3-HGL HSE-luciferase, MG132-induced, luminescence 8 h; active compounds read low. activity change, negative = inhibition, % at 7.5 µM (by protocol). hit rate 0.77% among 300,000. AID 2098;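 active = more than half of replicate wells show activity change below -50%, luminescence cut by over half; inconclusive = some wells, but at most half, below -50%; inactive = no replicate well below -50%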;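 also: luciferase reports HSF-1 transcriptional activity via heat shock element; 0% = median of DMSO wells and -100% = zero luminescence signal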
# Hsp70 act: switches on Hsp70 transcription; HeLa Hsp70 promoter luciferase reporter, luminescence; scaled: vehicle 0, proteasome-inhibitor control 100%; activation, % at 10 µM; hit rate 0.04% among 200,000;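 active = activation above the mean across all tested compounds plus 3 SD, cutoff set per campaign, cut at about 5.5% in these data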;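 also: 100% = MG132 at 30 µM as the positive control and 0% = DMSO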
# T cruzi repl: T. cruzi replication inhibition. T. cruzi beta-gal in NIH3T3, luminescence, 90 h. hit rate 1.4% among 300,000. inhibition, % (test concentration not listed);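 active = mean inhibition across valid replicates above about 55%, limit read from the data; inconclusive = mean below that limit but half or more replicates reach it; inactive = mean below it, under half of replicates reach it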;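 also: signal also drops with host cell toxicity which is not excluded here; 0% = plate median of DMSO wells and 100% = zero luminescence signal; higher percent means less beta-gal luminescence so fewer parasites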
#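 System – NIH/3T3 host cells with β-galactosidase reporter T. cruzi · Doses – single 50 nL compound addition per well in DMSO · Reagent – 5000 T. cruzi trypomastigotes/well · Medium – Low-serum DMEM with 2% FBS · Timing – ≥90 h infection period, 3 h prior cell attachment · Evaluation – parasite load inhibition, % · Technique – GalScreen luminescence, 60 min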
# HSF1 activator: increases HSF-1 driven luciferase reporter signal | NIH3T3-HGL HSF-1 luciferase reporter, MG132, 8 h; 100% = twice DMSO control signal | activation, % at 9 µM | hit rate 1.7% among 300,000 | AID 504408;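 active = mean replicate activation of at least 50% with a set share of replicates each reaching 50%; inconclusive = only one of those two conditions met; inactive = mean below 50% and too few replicates reaching it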;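 also: 0% = median of the neutral control wells and 100% = twice that signal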
# L major 1uM: inhibitors of Leishmania major promastigote growth, repeat at 1 uM; shares compounds with L major viab; L. major promastigote growth, resazurin fluorescence, 48 h; inhibition, % at 1 µM; hit rate 13% among 1,100; AID 1258;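 active = inhibition above about 50% in both repeat tests, limit read from the data; inconclusive = one repeat under the set limit, the other over it; inactive = both repeats under the set limit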
# * marks the source's active call; other numbers are inactive results; ? = inconclusive; nt = not tested or not shown. Only a selection was taken, and hits are over-represented in it overall.
SMILES,L major viab,HSF1 inhib,Hsp70 act,T cruzi repl,HSF1 activator,L major 1uM
O=C1C=C(NCCOC23CC4CC(CC(C4)C2)C3)C2(CCCCC2)O1,86*,-3,0,7,-3,20
Cc1cc(/C=N/NC(=O)CC#N)c(C)n1-c1ccc([N+](=O)[O-])cc1,18,-5,0,6,5,nt
O=C(CSc1ncn[nH]1)Nc1ccc(Cl)c(S(=O)(=O)N2CCOCC2)c1,2,-3,0,1,-11,nt
O=C1C=C(N(CCO)Cc2ccccc2)c2ccccc2C1=O,96*,-9,0,78*,-4,-12
Cc1c(Cl)sn(-c2ccc(Cl)cc2)c1=O,101*,nt,1,nt,nt,100*
Cc1cccc(/C=C/c2nc3ccccc3c(=O)[nH]2)c1,3,14,0,-49,3,nt
CCOC(=O)Cn1c(-c2ccccc2)nc2ccccc2c1=O,-7,2,0,3,7,nt
N/C(=N\OC(=O)C1CCCCC1)c1ccncc1,-11,8,0,-14,18,nt
Cc1ccc(CSc2ncnc3onc(C)c23)cc1,nt,-1,nt,5,-5,nt
O=C(Nc1cccc2ncccc12)c1ccc([N+](=O)[O-])o1,nt,-7,nt,-8,-8,nt
Cc1ccc(-n2nc3ccc(N)cc3n2)cc1,84*,0,0,-4,12,-16
O=C(CCc1ccccc1)NC(=S)NCc1ccco1,2,11,0,9,19,nt
Cc1ccc(-c2nnc(Sc3nc4ccccc4o3)c3ccccc23)cc1,76*,-2,0,13,21,9
O=C(N1CCC(n2nc(-c3ccccc3)oc2=O)CC1)C1(c2ccc(Cl)cc2)CC1,nt,6,nt,13,22,nt
N/C(=N\OC(=O)CC(c1ccccc1)c1ccccc1)c1cccnc1,25,3,1,8,2,nt
Cc1ccc(C23CC4CC(CC(CN)(C4)C2)C3)cc1,100*,3,0,38,14,13
Cc1ccc([N+](=O)[O-])cc1NC(=O)CN(C(=O)c1ccc(Cl)cc1)C1CCCCC1,33,-7,0,17,-19,nt
CCn1cc([N+](=O)[O-])c(C(=O)Nc2nc(-c3ccc(C)cc3)c(C)s2)n1,9,21,0,4,3,nt
CCOC(=O)N1CCN(S(=O)(=O)c2ccc(C(=O)NNc3nc4cc(C)cc(C)c4s3)cc2)CC1,21,-9,0,49,-23,nt
Cc1ccc2[nH]c(=O)c(CN(CCCN3CCOCC3)Cc3nnnn3C3CCCC3)cc2c1,4,-37,0,-34,-45,nt
C1=CN2CCC1C(c1ccccc1)C2 (stereo not given),79*,-1,0,-2,5,-12
Cc1ccc(C(CCN)c2ccco2)cc1 (stereo not given),98*,1,0,3,-1,-9
O=C(c1ccc(Cn2ccc([N+](=O)[O-])n2)cc1)N1CCN(Cc2ccccc2)CC1,nt,3,nt,10,5,nt
O=C(CCCCl)Oc1ccc2cc(-c3ccc4ccccc4n3)c(=O)oc2c1,-5,23,0,-13,41,nt
O=C(CSc1nnc(-c2ccccc2)o1)N1CCCCC1,nt,11,nt,-3,10,nt
SMILES,L major viab,HSF1 inhib,Hsp70 act,T cruzi repl,HSF1 activator,L major 1uM
Cc1ccc(NNC(=O)C(O)(c2cccc(C(F)(F)F)c2)c2cccc(C(F)(F)F)c2)cc1,70*,0,0,39,29,-9
Cc1ccc(N=C(NOCc2ccc(Cl)cc2Cl)c2nonc2N)c(C)c1,98*,19,0,?,59*,20
Cc1ccc2oc(C(=O)NC3CCS(=O)(=O)C3)cc(=O)c2c1 (stereo not given),nt,-4,nt,-5,-7,nt
Clc1ccc(CN2C3=NCCCN3c3ccccc32)cc1,100*,1,0,16,-10,-10
CCN(CC)CCNC(=O)c1[nH]c2ccc(OCc3ccccc3)cc2c1C,100*,-5,0,26,-11,-17
CC1CN(CCOCCSc2ccccc2)CC(C)O1 (stereo not given),10,-9,0,51,-9,nt
N/C(=N\OC(=O)c1ccc2ccccc2c1)c1ccncc1,34,14,0,-2,40,nt
Cc1cc(C)cc(N=Cc2ccc([N+](=O)[O-])s2)c1,100*,11,0,37,8,13
Cc1ccc([N+](=O)[O-])cc1-c1ccc(/C=N/NC(=O)c2cc3c(ccc4ccccc43)o2)o1,100*,-9,0,28,-10,15
C=C(C)c1cccc(C(C)(C)NC(=O)N(C)C2CCN(C)CC2)c1,98*,0,0,46,19,2
CCC(NC(=O)Nc1nnc(C(F)(F)F)s1)(C(F)(F)F)C(F)(F)F,101*,1,0,62*,-1,-7
Cc1ccc(S(=O)(=O)N/N=C\c2cn(-c3ccccc3)nc2-c2ccccc2)cc1,13,-3,0,27,-11,nt
COc1ccc(C(=O)/C=C/c2cccs2)c(OC(=O)N2CCOCC2)c1,41,7,0,4,44,nt
COCCNC(=O)C(c1ccc(C)cc1)N(C(=O)C(=O)NC1CCCC1)c1ccc2c(c1)OCCO2 (stereo not given),-2,-4,0,7,-9,nt
Cc1nc2ccc(C(C(F)(F)F)(C(F)(F)F)C(F)(F)F)cc2[nH]1,100*,-4,0,50,-3,22
COc1ccc(C(=O)NNC(=S)NC(=O)c2ccc(OC)cc2)cc1,nt,-3,nt,-28,-11,nt
CCOc1ccccc1NC(=O)CN1CCC(NC(=O)Nc2ccccc2)CC1,nt,5,nt,24,-20,nt
OCCC1CN(Cc2cnc(-c3ccc(Cl)cc3)nc2)CCN1C1CCCCC1 (stereo not given),87*,-6,0,52,-4,12
N#Cc1c2n(c3c(N)ncnc13)CCCCC2,nt,-4,nt,1,3,nt
CC1=NCC(C)c2c1[nH]c1ccccc21 (stereo not given),84*,-4,0,-4,-4,-10
CCCCC#Cc1cncc(C(=O)N/N=C/c2cccc(OC)c2)c1,nt,3,nt,-1,6,nt
Cc1ccc(C(C[N+](=O)[O-])n2nc(C)cc2C)cc1 (stereo not given),100*,42,0,-16,48,36
CC(C)Oc1cccc(C(=O)C2CCCN(C(=O)CCn3cnnn3)C2)c1 (stereo not given),-6,0,0,-1,14,nt
Cc1csc(NC(=O)CSc2nnc(-c3ccc(S(=O)(=O)N4CCCC4)cc3)o2)n1,99*,-4,0,0,-11,-3
O=C1CC(c2ccccc2Br)c2cc3c(cc2N1)CCC3 (stereo not given),100*,1,0,-19,5,88*
Cc1cc(C)cc(OCC(=O)Nc2ccc3c(c2)OCO3)c1,62*,-1,0,-13,0,17
